The list is not random: actives were taken first. Their share in the collection is about 4.1%.
KCNK3 inh – human KCNK3 channel inhibitors, primary screen, CHO cells, FluxOR thallium flux, B-score; B-score at 10 µM; Potassium channel subfamily K member 3 (Homo sapiens), O14649; FluxOR fluorescence; hits give low values; 340,000 compounds, 0.84% hits;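 active = B-score under library mean minus 4 SD, starting fluorescence ratio at most library mean plus 5 SD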;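 also: more negative B-score means stronger inhibition of thallium flux through KCNK3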
KCNQ1 pot – potentiators or activators of KCNQ1 channel, primary screen, cell-based, thallium flux, high-throughput; B-score at 10 µM; 310,000 compounds, 0.35% hits; Potassium voltage-gated channel subfamily KQT member 1 (Homo sapiens), P51787; AID 2648, 2010; CHO-K1 KCNQ1, thallium flux FluxOR fluorescence; hits give high values;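 active = fluorescence ratio B-score, a plate-corrected score, at least three library SD, with initial intensity B-score within 5 SD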
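assay system = KCNQ1-transfected CHO-K1 cells | medium = assay buffer with matched DMSO | probe or stimulus = depolarizing K+/Tl+ stimulus, K2SO4 and Tl2SO4 each 12.5 mM in 5x stock | dosing = single dose | incubation = dye 90 min, compound 20 min, room temperature | detection = kinetic FluxOR fluorescence, 10 s baseline plus 110 s post-stimulus | evaluation = ratio B score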
KCNQ1 inh – inhibitors of human KCNQ1 channel, primary screen, cell-based, thallium flux, high-throughput; Potassium voltage-gated channel subfamily KQT member 1 (Homo sapiens), P51787; B-score at 10 µM; 310,000 compounds, 1.3% hits; CHO-K1 KCNQ1, FluxOR thallium flux fluorescence; hits give high values; AID 2642, 2010;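 active = compounds whose thallium flux B-score, printed positive for inhibition, exceeds three library SD while starting fluorescence stays within three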;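 also: channel opened by potassium depolarization with thallium stimulus after 20 min compound exposure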
KCNK9 block – KCNK9 potassium channel inhibitors, primary screen, HEK293 cells, thallium flux; 310,000 compounds, 1.2% hits; FluxOR thallium flux fluorescence; hits give low values; B-score at 10 µM; Potassium channel subfamily K member 9 (Homo sapiens), Q9NPC2;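 active = ratio B-score over 3 SD below the library mean, with starting fluorescence within 5 SD of its mean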;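 also: negative B-score means less thallium flux so channel inhibition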
Cl transport mod – KCC2 cotransporter modulators, thallium flux, primary screen, cell-based, HEK293 KCC2, FluoZin-2 fluorescence, MLSMR; Solute carrier family 12 member 5 (Homo sapiens), Q9H2X9; KCC2 cells, thallium flux FluoZin-2 fluorescence; B-score of Tl+ flux slope (higher = more flux/activation; lower = inhibition) at 10 µM; 190,000 compounds, 2.2% hits; AID 1456, 2008;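 active = thallium flux slope and its plate-corrected score both differing from the plate sample mean at a set confidence after two filtering rounds, in either direction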;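 also: slope of fluorescence scaled to starting intensity during 10 to 20 s after thallium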
hERG protect – hERG rescue from dofetilide block, primary screen, cell-based, CHO-hERG, FluxOR thallium flux, dofetilide IC70; activation (rescue from dofetilide block), less the hit threshold, % at 10 µM; 310,000 compounds, 0.51% hits; dofetilide IC70 present; AID 1511, 2009;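 active = activation above the mean of controls blocked by dofetilide plus 5 SD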;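 also: thallium influx through hERG after potassium depolarization seen as dye fluorescence rise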
KCNK9 inh conf – KCNK9 potassium channel inhibitors, confirmation, HEK293 cells, thallium flux, duplicate | inhibition, % at 10 µM | 4,900 compounds, 43% hits | FluxOR thallium flux fluorescence | shares compounds with KCNK9 block;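 active = thallium signal inhibited by more than 5 SD of the compound-free buffer control wells, on both duplicate plates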;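 also: 0% = assay buffer control wells without compound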
Kir21 sel – mouse Kir2.1 channel inhibition, confirmation, selectivity assay for KCNK9 modulator project, cell-based, HEK293, thallium flux; shares compounds with KCNK9 block; 4,900 compounds, 4% hits; Kir2.1 cells, FluxOR thallium flux fluorescence; AID 492993, 2010; inhibition, % at 10 µM;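 active = thallium signal drop more than 5 SD beyond the mean of the no-compound control wells, seen in both duplicate plates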;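 also: signal is fluorescence rise after thallium addition divided by baseline fluorescence; plate controls were assay buffer only for no effect and full block by chlorpromazine control for full effect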
Target sequence (P35561 whole entry, looked up): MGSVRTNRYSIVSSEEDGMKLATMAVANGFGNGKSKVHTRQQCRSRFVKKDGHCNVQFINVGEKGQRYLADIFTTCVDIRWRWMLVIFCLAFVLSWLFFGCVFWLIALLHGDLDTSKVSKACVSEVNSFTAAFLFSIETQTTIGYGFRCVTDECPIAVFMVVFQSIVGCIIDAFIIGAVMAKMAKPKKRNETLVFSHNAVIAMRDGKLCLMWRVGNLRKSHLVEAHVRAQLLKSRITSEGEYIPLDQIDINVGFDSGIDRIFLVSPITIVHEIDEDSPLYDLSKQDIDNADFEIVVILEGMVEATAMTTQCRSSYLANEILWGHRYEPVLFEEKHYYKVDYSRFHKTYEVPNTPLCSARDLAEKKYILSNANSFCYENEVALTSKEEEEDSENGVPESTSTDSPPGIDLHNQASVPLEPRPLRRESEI
KCNK9 uninduced – thallium flux in non-induced HEK293 cells, confirmation, counter-screen for KCNK9 inhibitor project, cell-based, second counter screen, non-induced KCNK9-HEK293; shares compounds with KCNK9 block; FluxOR thallium flux; inhibition, % at 10 µM; 4,900 compounds, 40% hits; AID 492997, 2010;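 active = thallium signal drop beyond 5 SD of the untreated control mean, on both duplicate plates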;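 also: plate controls were buffer only IC0 wells for no effect and SID17386958 at its maximal inhibitory level for full effect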
Active calls of the source: *.

`O=C(Nc1ccccc1)OC1CC2CC1C1CCCC21` (centres undefined) gave KCNK3 inh inactive, KCNQ1 pot inactive, KCNQ1 inh inactive, KCNK9 block inactive, Cl transport mod -1.2, hERG protect -3, KCNK9 inh conf inactive, Kir21 sel inactive and KCNK9 uninduced inactive.
Screening CCCNC(=O)c1onc(CSc2ccc(Cl)cc2)c1C(=O)NCC1CC1 returned KCNK3 inh inactive, KCNQ1 pot inactive, KCNQ1 inh inactive, KCNK9 block inactive, hERG protect -10, KCNK9 inh conf inactive, Kir21 sel inactive and KCNK9 uninduced inactive.
`CCC1(c2ccccc2)ON(c2c(Br)cccc2Br)C1=O` (centres undefined) gave KCNK3 inh inactive.
COc1ccc(-c2nc(-c3ccccc3)c(-c3cc([N+](=O)[O-])ccc3C)[nH]2)cc1OC was read as KCNK3 inh inactive, KCNQ1 pot inactive, KCNQ1 inh 14*, KCNK9 block -12*, Cl transport mod 4.4, hERG protect -7, KCNK9 inh conf 54%*, Kir21 sel inactive and KCNK9 uninduced 33%*.
CC(C)CCNC(=O)c1c(CSc2ccccc2)noc1C(=O)NCc1ccccc1 was read as KCNK3 inh inactive, KCNQ1 pot inactive, KCNQ1 inh inactive, KCNK9 block inactive, Cl transport mod 0.48, hERG protect -9, KCNK9 inh conf inactive, Kir21 sel inactive and KCNK9 uninduced inactive.
For Cc1ccc(C(=O)COc2cc(O)c3c(=O)cc(-c4ccccc4)oc3c2)cc1 the results were KCNK3 inh inactive, KCNQ1 pot inactive, KCNQ1 inh inactive, KCNK9 block inactive and hERG protect -1.
Screening COC(=O)c1cc(OC)c(OC)cc1NC(=O)c1ccccc1 returned KCNK3 inh inactive, KCNQ1 pot inactive, KCNQ1 inh inactive, KCNK9 block inactive, Cl transport mod -0.81 and hERG protect -11.
Screening O=c1c2ccccc2c(-c2cccc(C(F)(F)F)c2)nn1-c1ccccc1 returned KCNK3 inh inactive, KCNQ1 pot inactive, KCNQ1 inh inactive, KCNK9 block -8.8*, hERG protect -11, KCNK9 inh conf 38%*, Kir21 sel inactive and KCNK9 uninduced 43%*.
For CCOC(=O)Cn1c(S(=O)(=O)Cc2cccc(F)c2)nc(-c2ccccc2)c1-c1ccccc1 the results were KCNK3 inh inactive, KCNQ1 pot inactive, KCNQ1 inh inactive, KCNK9 block -11*, hERG protect -7, KCNK9 inh conf 50%*, Kir21 sel inactive and KCNK9 uninduced 30%*.
O=C(COC(=O)C1C2CC3OC(=O)C1C3C2)Nc1ccccc1 (centres undefined) was read as KCNK3 inh inactive, KCNQ1 pot inactive, KCNQ1 inh inactive, KCNK9 block inactive and hERG protect -9.
